{
  "source": "the EternaBench riboswitch data",
  "test_system": "MS2 coat protein",
  "test": "apparent Kd, MS2 coat protein; higher = weaker binding; RNA-MaP array; FMN 200 µM where present",
  "in_short": "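Stalled E. coli RNA polymerase transcribed the designs on Illumina sequencing-chip clusters. SNAP-549-labelled MS2 coat protein was titrated from 0.7 or 1.5 nM, doubling to 3 µM, without and then with constant ligand, in 100 mM Tris-HCl pH 7.5, 80 mM KCl, 4 mM MgCl2, BSA, DTT, yeast tRNA and Tween-20. Per-cluster binding curves were fitted to green signal normalised to red-channel RNA signal and control-cluster median Fmax. The apparent Kd is the median of the filtered fits.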",
  "key": {"[1]": {"conditions": "designed as: OFF switch for flavin mononucleotide, no ligand"}, "[2]": {"conditions": "ligand present: flavin mononucleotide, designed as: OFF switch for flavin mononucleotide"}, "[3]": {"conditions": "designed as: ON switch for flavin mononucleotide, no ligand"}, "[4]": {"conditions": "ligand present: flavin mononucleotide, designed as: ON switch for flavin mononucleotide"}},
  "data": [
    {"sequence": "CCGCAAAUGCAGGAUAUCGUAUCGGAAACGAUACGAGAAGGGUAAACAUGAGGAUCACCCAUGUUCCUUAACGG", "values": [
      {"measurement": "apparent Kd", "setting": "[1]", "result": 17.9, "unit": "nM"},
      {"measurement": "apparent Kd", "setting": "[2]", "result": 17, "unit": "nM"}
    ]},
    {"sequence": "GGAUCGAGUGUGAGGAUAUGCUGGUCCUAAGAUCAGCAGAAGGCACAUGAGGAUCACCCAUGUGAAAACGGUCC", "values": [
      {"measurement": "apparent Kd", "setting": "[1]", "result": 26, "unit": "nM"},
      {"measurement": "apparent Kd", "setting": "[2]", "result": 182, "unit": "nM"}
    ]},
    {"sequence": "GCGUAGAUAGCAGGAUAUAUGUUUCCUACAUGAGGAUCACCCAUGUAGGUGAUCAGCCGAGAAAAGUAGAAGGGCUAUCUAUGC", "values": [
      {"measurement": "apparent Kd", "setting": "[3]", "result": 17.4, "unit": "nM"},
      {"measurement": "apparent Kd", "setting": "[4]", "result": 14.5, "unit": "nM"}
    ]},
    {"sequence": "AUAAUAGAGUCAGGAUAUGGACAUGAGGAUCACCCAUGUGCAGGGAUCCUCCCAGAAGGGACAUCUAAACAAAAGGCGCUAUCC", "values": [
      {"measurement": "apparent Kd", "setting": "[1]", "result": 307, "unit": "nM"},
      {"measurement": "apparent Kd", "setting": "[2]", "result": 147, "unit": "nM"}
    ]},
    {"sequence": "CGCCUCAGUUCAGGAUAUGUAUGGGUCUAACGAACAGAAGGGAACAUGAGGAUCACCCAUGUAAAUAGGGCCAAAGGCUAGAUC", "values": [
      {"measurement": "apparent Kd", "setting": "[1]", "result": 41.7, "unit": "nM"},
      {"measurement": "apparent Kd", "setting": "[2]", "result": 175, "unit": "nM"}
    ]},
    {"sequence": "UGACCCAUGACAUGAGAUGACAUGAGGAUCACCCAUGUGUACAAGGAUAUGUUGGUCGACGAUCGGCAGAAGGUGUAAUGGGAU", "values": [
      {"measurement": "apparent Kd", "setting": "[1]", "result": 56.6, "unit": "nM"},
      {"measurement": "apparent Kd", "setting": "[2]", "result": 282, "unit": "nM"}
    ]},
    {"sequence": "GUUAAUUAGUGAGGAUAUACAGAAAUUAAAACUGUAGAAGGCACAUUCCUCAAGACAUGAGGAUCACCCAUGUGAUAAUAAGAU", "values": [
      {"measurement": "apparent Kd", "setting": "[1]", "result": 35.2, "unit": "nM"},
      {"measurement": "apparent Kd", "setting": "[2]", "result": 127, "unit": "nM"}
    ]},
    {"sequence": "CAUCUACAGGGAGGAUAUACAUGAGGAUCACCCAUGUCAUCAUACGAUCUUUCUUUUGUAUGAGUGUAGAAGGCCCAACUACCA", "values": [
      {"measurement": "apparent Kd", "setting": "[1]", "result": 15.2, "unit": "nM"},
      {"measurement": "apparent Kd", "setting": "[2]", "result": 15.2, "unit": "nM"}
    ]},
    {"sequence": "GACUGAUUGUAGAAGGUACUUGAAAAUAUAUAAUAUCUCAUGUGACAUGAGGAUCACCCAUGUAGUAAGGAUAUACAUAUCACA", "values": [
      {"measurement": "apparent Kd", "setting": "[3]", "result": 17.7, "unit": "nM"},
      {"measurement": "apparent Kd", "setting": "[4]", "result": 17.9, "unit": "nM"}
    ]},
    {"sequence": "AUACAUGAGGAUCACCCAUGUUACUGGGUCUUAAUAGAUCGUAGAAGGAUGUUAUUAUAAAUUUCAUAGGAUAUACUAUUUUGU", "values": [
      {"measurement": "apparent Kd", "setting": "[1]", "result": 61.1, "unit": "nM"},
      {"measurement": "apparent Kd", "setting": "[2]", "result": 38.6, "unit": "nM"}
    ]},
    {"sequence": "AAAAGUAGAGGAUAUACAUGAGGAUCACCCAUGUAGAAAGGAAGUGUAUAUAUGGCGUGUAGAAGGCUGCAUGA", "values": [
      {"measurement": "apparent Kd", "setting": "[1]", "result": 38.3, "unit": "nM"},
      {"measurement": "apparent Kd", "setting": "[2]", "result": 39.2, "unit": "nM"}
    ]},
    {"sequence": "UUGUAGUACGUAGGAUAUCAUUGAGGGUCACCCUGAGAAGGACGUGAGGACAUGAGGAUCACCCAUGUGGAUCACCCAUGUCAU", "values": [
      {"measurement": "apparent Kd", "setting": "[1]", "result": 282, "unit": "nM"},
      {"measurement": "apparent Kd", "setting": "[2]", "result": 549, "unit": "nM"}
    ]},
    {"sequence": "CCAUCAGCGGGCGGAUCGGUUGGACAUGAGGAUCACCCAUGUAGAAGGACCGGUGGAUUCCGGCGGUAGGAUAUACAUUUGGUG", "values": [
      {"measurement": "apparent Kd", "setting": "[1]", "result": 9.1, "unit": "nM"},
      {"measurement": "apparent Kd", "setting": "[2]", "result": 16.3, "unit": "nM"}
    ]},
    {"sequence": "ACGGAACAUGAGGAUCACCCAUGUAUCUGAAAUAUGGACUCACAGGAUAUUCAGAGUUGCCAAUCGGAGAAGGGUGACUCCAGA", "values": [
      {"measurement": "apparent Kd", "setting": "[3]", "result": 25.5, "unit": "nM"},
      {"measurement": "apparent Kd", "setting": "[4]", "result": 17.2, "unit": "nM"}
    ]},
    {"sequence": "UUUUAACAUGAGGAUCACCCAUGUGAGGAUAUCGAAAUUUAUAUUUAUAUUUAUAAAUCGAGAAGGCACAUUUU", "values": [
      {"measurement": "apparent Kd", "setting": "[1]", "result": 110, "unit": "nM"},
      {"measurement": "apparent Kd", "setting": "[2]", "result": 99.1, "unit": "nM"}
    ]},
    {"sequence": "AAAUAAAGGACUAAGGAUAUAUCGCAUGACACAUGAGGAUCACCCAUGUGGUAACACAGAGGGUGAUAGAAGGUAGUCCACAAACA", "values": [
      {"measurement": "apparent Kd", "setting": "[3]", "result": 404, "unit": "nM"},
      {"measurement": "apparent Kd", "setting": "[4]", "result": 75.8, "unit": "nM"}
    ]},
    {"sequence": "CUUUUGUGAGGAUAUUAGUAGUAAAAAAAUAAAAUUACUACUGAGAAGGCACAUGAGGAUCACCCAUGUUCCUC", "values": [
      {"measurement": "apparent Kd", "setting": "[1]", "result": 31.4, "unit": "nM"},
      {"measurement": "apparent Kd", "setting": "[2]", "result": 213, "unit": "nM"}
    ]},
    {"sequence": "GGCGAACGGGCUUACAUGAGGAUCACCCAUGUAGACUCAUGGUAGGAUAUGCUGUACUUUGUACAGCAGAAGGGCCGGUGAGCU", "values": [
      {"measurement": "apparent Kd", "setting": "[3]", "result": 65.8, "unit": "nM"},
      {"measurement": "apparent Kd", "setting": "[4]", "result": 38.7, "unit": "nM"}
    ]},
    {"sequence": "UUCGGUGAAGGAUAUAGGGCUCGGUACAUGAGGAUCACCCAUGUUGCUUUAUGUUCCACCCUAGAAGGUUAUCACC", "values": [
      {"measurement": "apparent Kd", "setting": "[1]", "result": 417, "unit": "nM"},
      {"measurement": "apparent Kd", "setting": "[2]", "result": 370, "unit": "nM"}
    ]},
    {"sequence": "UGGUACUAGGGAGGAUAUGGAAAGAUACAUGAGGAUCACCCAUGUUUAAGAAUGCCGAGAGGCAACUAGAAGGCCCUAGUACCU", "values": [
      {"measurement": "apparent Kd", "setting": "[3]", "result": 11.1, "unit": "nM"},
      {"measurement": "apparent Kd", "setting": "[4]", "result": 5.29, "unit": "nM"}
    ]},
    {"sequence": "GCGAUUAAGUAGAAGGUACGAUAUAAAUCAAUGUAAGGAUAUACUGACAUGAGGAUCACCCAUGUUUAAUUUGUUUACUGUCGC", "values": [
      {"measurement": "apparent Kd", "setting": "[3]", "result": 7.42, "unit": "nM"},
      {"measurement": "apparent Kd", "setting": "[4]", "result": 5.99, "unit": "nM"}
    ]},
    {"sequence": "UUGAAGAAUUAAGGAUAUUGAUUACAUAUGUUAAACAUGAGGAUCACCCAUGUGGGUUGCGGUAUCGAGAAGGUAAAUUAAUAG", "values": [
      {"measurement": "apparent Kd", "setting": "[3]", "result": 115, "unit": "nM"},
      {"measurement": "apparent Kd", "setting": "[4]", "result": 107, "unit": "nM"}
    ]},
    {"sequence": "UUAAUUAAUUAAUUGCAGAAUUACAUGAGGAUCACCCAUGUAUAGGAUAUCGUCAGGAAUACUGACGAGAAGGAUACAAACUGC", "values": [
      {"measurement": "apparent Kd", "setting": "[1]", "result": 17.9, "unit": "nM"},
      {"measurement": "apparent Kd", "setting": "[2]", "result": 20.7, "unit": "nM"}
    ]},
    {"sequence": "AGCAUGUGAGGAUAUGUGACCCUCAUCCGAAGGACGAGGGAAUAGAAGGCACAUGAGGAUCACCCAUGUGAUGA", "values": [
      {"measurement": "apparent Kd", "setting": "[1]", "result": 46.2, "unit": "nM"},
      {"measurement": "apparent Kd", "setting": "[2]", "result": 188, "unit": "nM"}
    ]},
    {"sequence": "UAGAUUUAUGUAGGAUAUACAUUUUGUACGUAUGUAGAAGGACAUGAGGAUCACCCAUGUAAAUAAAUAUUAAAUAUCAUAAUU", "values": [
      {"measurement": "apparent Kd", "setting": "[1]", "result": 50.5, "unit": "nM"},
      {"measurement": "apparent Kd", "setting": "[2]", "result": 32.4, "unit": "nM"}
    ]},
    {"sequence": "CUCCUGCGAGGAUAUACAUAGUGACGUCUGUUUGGUCUUAAACAUGAGGAUCACCCAUGUAGAAGGUGCGUCAC", "values": [
      {"measurement": "apparent Kd", "setting": "[1]", "result": 17.5, "unit": "nM"},
      {"measurement": "apparent Kd", "setting": "[2]", "result": 16.9, "unit": "nM"}
    ]},
    {"sequence": "UCCUUGUCCUGAGGAUAUCCGUGGUUACCGACAGGAGAAGGCAGGACAUGAGGAUCACCCAUGUACCCAGAAAACGUGCAGAGU", "values": [
      {"measurement": "apparent Kd", "setting": "[1]", "result": 133, "unit": "nM"},
      {"measurement": "apparent Kd", "setting": "[2]", "result": 210, "unit": "nM"}
    ]}
  ]
}
